The source made the active and inactive calls. No cut-off for these calls is given here.
Assays:
[1] = Stability in CD-1 mouse liver S9 fraction assessed as parent compound remaining at 50 uM measured after 60 mins by HPLC-UV analysis; type: ADME, subcellular; details: read-out: Stabilty
Method in brief: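 Incubated in mouse liver MLS9 fraction supplemented with NADPH. Residual parent substrate measured after 1 h. Three independent experiments, mean ± SEM.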

HEK [2] = experiment: Inhibition of SOCE channel in tBhQ-treated HEK cells assessed as reduction in calcium entry by measuring residual activity at 10 uM preincubated for 600 secs followed by calcium addition by Fura-2 AM by fluorescence microscopic analysis relative to control; type: cell-based; details: Homo sapiens, time 600.0 sec
Method in brief: (§1)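 HEK cells; intracellular Ca2+ stores emptied with tBhQ (50 μM) in the presence of compound at 10 μM. After 600 s, Ca2+ added and intracellular Ca2+ followed by Fura-2 fluorescence microscopy. SOCE given as percent activity vs control; peak amplitude, AUC and slope of the Ca2+ rise evaluated. Traces average 200 cells over three independent experiments; Mann–Whitney U test vs control.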

HEK [3] = experiment: Activation of SOCE channel in tBhQ-treated HEK cells assessed as increase in AUC of calcium entry at 10 uM preincubated for 600 secs followed by calcium addition by Fura-2 AM by fluorescence microscopic analysis; type: cell-based; details: Homo sapiens, filed as activator, time 600.0 sec; method in brief: as §1
[4] = Cytotoxicity against HEK cells assessed as cell viability at 10 uM measured after 24 hrs by MTT assay relative to control; type: cell-based; details: human, read-out: Activity
Method in brief: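 MTT viability assay in HEK cells with compound at 10 μM.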

HEK [5] = experiment: Activation of SOCE channel in […] assessed as increase in calcium entry in resting cells at 10 uM […] by Fura-2 AM by fluorescence microscopic analysis; type: cell-based; details: Homo sapiens
[6] = Stability in CD-1 mouse liver microsomes assessed as parent compound remaining at 50 uM measured after 60 mins by HPLC-UV analysis; type: ADME, Microsome; details: read-out: Stabilty

| Compound | remaining at 1 h, 50 µM [1] [%] | other results |
| --- | --- | --- |
| CCCC(C)OC(=O)c1cnn(-c2ccc(-n3cc(-c4cccc(C(=O)O)c4)nn3)cc2)c1C(F)(F)F (stereo not drawn) | 74 | – |
| Cc1noc(-c2cnn(-c3ccc(NC(=O)c4c(C)noc4C)cc3)c2C(F)(F)F)n1 | 99 | – |
| Cc1noc(-c2cnn(-c3ccc(NC(=O)c4ccco4)cc3)c2C(F)(F)F)n1 | – | Activity (HEK [2]): 61.1% |
| Cc1noc(-c2cnn(-c3ccc(NC(=O)c4ccc([N+](=O)[O-])cc4)cc3)c2C(F)(F)F)n1 | > 99 | – |
| Cc1ccc(S(=O)(=O)Nc2ccc(-n3ncc(-c4nc(C)no4)c3C(F)(F)F)cc2)cc1 | 76 | – |
| CCOC(=O)c1cnn(-c2ccc(NC(=O)C(Cl)=C(Cl)Cl)cc2)c1C(F)(F)F | 43 | – |
| Cc1noc(-c2cnn(-c3ccc(NC(=O)c4ccc(C#N)c(F)c4)cc3)c2C(F)(F)F)n1 | 73 | – |
| CCCCCC(=O)Nc1ccc(-n2ncc(-c3nc(C)no3)c2C(F)(F)F)cc1 | 91 | Activity (HEK [3]): Active; viability at 24 h, 10 µM [4]: 88.5%; Activity (HEK [5]): inactive |
| COc1ccc(OC)c(-c2ccc(NC(=O)c3ccncc3F)cc2)c1 | – | remaining at 1 h, 50 µM [6]: 15% |
| Cc1noc(-c2cnn(-c3ccc(NC(=O)c4c(F)cccc4F)cc3)c2C(F)(F)F)n1 | > 99 | – |

From ChEMBL document CHEMBL4706718, “1,2,4-Oxadiazole-Bearing Pyrazoles as Metabolically Stable Modulators of Store-Operated Calcium Entry” (ACS Med Chem Lett, 2021)
